Screening results as filed in PubChem BioAssay.
Mdm2 ligase inh = inhibitors of human Mdm2 E3 ubiquitin ligase; cell-based MDM2 ubiquitination luciferase reporter, 2 h; 0 = plate control, 100 = twice control, blank-subtracted; signal enhancement, % at 5 µM; AID 1230; Q00987; 210,000 tested, 0.11% active;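 active = signal enhancement of 30% or more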;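 also: luminescence tracks abundance of the self-degrading MDM2-luciferase fusion protein; higher signal means inhibition of MDM2 E3 ligase activity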
Target sequence (Q00987 whole entry, looked up, the tested form may be a part): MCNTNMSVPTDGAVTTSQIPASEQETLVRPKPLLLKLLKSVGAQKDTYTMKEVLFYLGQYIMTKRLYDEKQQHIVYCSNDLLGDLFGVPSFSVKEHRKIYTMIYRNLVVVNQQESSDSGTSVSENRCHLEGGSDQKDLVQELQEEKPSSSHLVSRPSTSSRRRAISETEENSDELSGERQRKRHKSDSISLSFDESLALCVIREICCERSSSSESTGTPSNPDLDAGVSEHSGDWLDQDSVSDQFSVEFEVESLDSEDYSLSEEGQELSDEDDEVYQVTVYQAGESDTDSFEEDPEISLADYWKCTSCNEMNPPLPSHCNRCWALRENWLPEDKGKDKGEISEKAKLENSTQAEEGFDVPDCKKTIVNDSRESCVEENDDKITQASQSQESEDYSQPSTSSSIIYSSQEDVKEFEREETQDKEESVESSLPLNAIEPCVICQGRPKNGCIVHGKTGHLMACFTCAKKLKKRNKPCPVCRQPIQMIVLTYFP
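Test system: mammalian cells stably expressing self-ubiquitinating, self-degrading MDM2 E3–luciferase fusion; Amount: 2000 cells in each well; Medium: DMEM; Schedule: 4 h settle plus 2 h compound, 37 °C; Technique: SteadyLite luciferase luminescence after 15 min room-temperature reagent incubation; Benchmarks: plate control and blank wells.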
S1P3 antag = antagonists of human S1P3 receptor; Q99500; CHO S1P3 NFAT-BLA reporter, FRET fluorescence, antagonist mode; inhibition, % at 4.98 µM; 170,000 tested, 0.27% active; AID 485;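 active = inhibition above the plate cutoff, the mean inhibition of test wells on that plate plus 3 SD, cut at about 28% in these data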;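 also: cells challenged with S1P at its EC80 of 0.8 µM; blue over green emission ratio from cleaved BLA substrate after 4 h stimulation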
Dynein transport = dynein cargo transport inhibition; 220,000 tested, 0.47% active; z-score, hits read low; 3617.4 mouse cells, GR-EGFP nuclear translocation imaging; test concentration mostly 20 µM; stimulated with dexamethasone, 1 µM; stronger effect = lower value; AID 1381;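 active = plate z-score of nuclear minus cytoplasmic receptor signal below a set negative limit, without overly bright fluorescence or cell loss, cut at about -3.5 in these data, passing the limit was not always enough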;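 also: z-score of nuclear minus cytoplasmic ring GR-EGFP intensity difference per well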
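Also added – dexamethasone, 1.0 µM final · Buffer or medium – tet-free, stripped-serum medium · Schedule – induction 48 h, compound 1 h, agonist 30 min · Detection – formaldehyde fixation, Hoechst nuclear stain, 10x automated fluorescence imaging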
S1P4 antagonist = antagonists of human S1P4 receptor; O95977; S1P4-expressing cells, antagonist mode, reporter read-out; inhibition, % at 4.98 µM; 220,000 tested, 0.26% active; AID 1510; in the data active = inhibition above about 29%
S1P4 ag = agonists of human S1P4 receptor. S1P4-expressing cell line, agonist reporter assay. activation, % at 4.98 µM. 220,000 tested, 0.35% active. AID 1509; in the data active = activation above about 11%
Hsp70 act = switches on Hsp70 transcription; HeLa Hsp70 promoter luciferase reporter, luminescence; scaled: vehicle 0, proteasome-inhibitor control 100%; activation, % at 10 µM; 200,000 tested, 0.04% active;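 active = activation above the mean across all tested compounds plus 3 SD, cutoff set per campaign, cut at about 5.5% in these data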
Dynein confirm = dynein cargo transport inhibition, confirmation. shares compounds with Dynein transport. 3617.4 GR-EGFP nuclear translocation imaging, dexamethasone-induced. calls only at 20 µM. 1,000 tested, 69% active. AID 463116;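 active = inhibition of receptor movement into the nucleus at or above a set limit in both runs, with normal cell brightness and cell count; inconclusive = limit reached in only one run, brightness and count normal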;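 also: dexamethasone at 1 µM final in well for 30 min; nuclear minus cytoplasmic GR-EGFP mean intensity difference in channel 2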
Of the large screens only hits and unclear results are named; the others gave an inactive call (follow-up assays come after a bar, where shown). This is a sample that favours compounds with a hit; in the whole collection about 1.3% have one here.

Nc1ccc(N2CCCCCC2)cc1	Dynein transport -4.3 | Dynein confirm inconclusive
O=C1COc2ccc(C(=O)CCl)cc2N1	Dynein transport -4.02 (no result: Hsp70 act) | Dynein confirm active
COc1cc(/C=C/[N+](=O)[O-])ccc1OCc1cccc(C(=O)O)c1	Dynein transport -3.6 | Dynein confirm active
Cc1ccc(C)c2[nH]c(=O)c(CCNC(=O)c3ccco3)cc12	none
O=C(/C(=C\c1ccccc1)c1nc2ccccc2[nH]1)c1ccc(Cl)cc1	none
CN(CCc1nc2ccc(Cl)cc2[nH]1)Cc1nc(CC2CC2)no1	none
CC1=C(CO)C(=O)OC([C@@H](C)C2CC[C@H]3C4C[C@H]5O[C@]56[C@@H](O)C=CC(=O)[C@]6(C)C4CC[C@]23C)C1 (stereo not given in full)	Dynein transport -3.8 (no result: S1P3 antag, S1P4 antagonist, S1P4 ag, Hsp70 act) | Dynein confirm inconclusive
COC(=O)c1cnn(-c2nc(OC)cc(OC)n2)c1C	none
CCn1c(COc2ccccc2C)nnc1SCc1nc2ccccc2c(=O)[nH]1	none
CN1CCN(Cc2nc3ccccc3c(=O)n2Cc2nc(-c3ccc([N+](=O)[O-])cc3)cs2)CC1	Dynein transport -3.67 | Dynein confirm inactive
CCOC(=O)c1c(C)oc2c1c(C(c1ccncc1)N1CCOCC1)c(O)c1ccccc12 (stereo not given)	Dynein transport -3.54 | Dynein confirm inactive
COc1ccc(-c2cc(C(F)(F)F)nc(S(=O)(=O)CCCC(=O)Nc3cccnc3Cl)n2)cc1OC	Mdm2 ligase inh 34, Dynein transport -5.1, S1P4 antagonist 29 | Dynein confirm active
COc1ccc(C(=O)CCN2CCN(c3ccccc3OC)CC2)cc1	Dynein transport -4.4 | Dynein confirm active
CCOC(=O)C(=Cc1c[nH]c2ccc(S(=O)(=O)N(C)C)cc12)C(=O)OCC	Dynein transport -4.7 (no result: Hsp70 act) | Dynein confirm active
COc1ccc2nc(/C=N/NC(=O)CCCCCNC(=O)OC(C)(C)C)ccc2c1	none (no result: Mdm2 ligase inh, Hsp70 act)
O=C(c1cccs1)n1nc(-c2ccccc2)nc1NCc1ccco1	Dynein transport -5.6 | Dynein confirm inactive
Cn1c(=O)c2c(ncn2CC(=O)N2CCN(C(=O)c3ccco3)CC2)n(C)c1=O	none
CCN1/C(=C/C=C/c2oc3ccc4ccccc4c3[n+]2CC)Oc2ccc3ccccc3c21	Dynein transport -7.1 | Dynein confirm active
Cc1noc(C)c1C(=O)N1CCCC(C(=O)c2cccc(C(F)(F)F)c2)C1 (stereo not given)	none
Cc1nnsc1-c1nnc(SCC(=O)c2ccc(F)cc2)n1C1CC1	none (no result: Hsp70 act)
CCCN1C(=O)/C(=C/c2c(N3CCNC(=O)C3CC(=O)OCC)nc3c(C)cccn3c2=O)SC1=S (stereo not given)	none (no result: Hsp70 act)
COc1ccc(OCC(=O)Nc2ccc3c(c2)nc(CCN2CCOCC2)n3C)cc1	none
CC(C1CCN(Cc2nc(C3CC3)no2)CC1)N1CCOCC1 (stereo not given)	none
CCc1ccc(N2C(=O)CC(N3CCN(Cc4ccc5c(c4)OCO5)CC3)C2=O)cc1 (stereo not given)	none
O=C(CCc1ccccc1)n1nc(-c2ccccc2)nc1NCc1ccco1	none (no result: Mdm2 ligase inh)
CCC(=O)Nc1cc(SCCO)cc([N+](=O)[O-])c1	none (no result: S1P3 antag)
CCCc1cc(NC(=O)CCl)n(-c2ccccc2)n1	Dynein transport -4 | Dynein confirm active
Cc1cc(-c2onc(C)c2C(=O)N/N=C/c2ccccc2)no1	none (no result: Hsp70 act)
CCOc1cc(/C=C\[N+](=O)[O-])ccc1OCC(=O)N1CCOCC1	Dynein transport -5.67 | Dynein confirm active
COCCNS(=O)(=O)c1ccc(C)c(C)c1C	none
O=C(CC1Sc2ncnn2C1=O)Nc1ccc(Br)cc1 (stereo not given)	Dynein transport -3.59 | Dynein confirm inactive
CCOC(=O)C1CCCN(C(=O)c2csc(-c3ccc4c(c3)CCO4)n2)C1 (stereo not given)	none (no result: Hsp70 act)
Cn1cnc([N+](=O)[O-])c1S(=O)(=O)c1ccc(Cl)cc1	Dynein transport -4.2 | Dynein confirm active
COc1cc(/C=N\Nc2nc3ccccc3[nH]2)cc(OC)c1OC	none (no result: S1P3 antag)
Cc1ccc(-c2nc(NCC3CCCO3)sc2C)cc1 (stereo not given)	none
CC1=CC(C)(C)Nc2ccc(OC(=O)c3cccnc3)cc21	Dynein transport -3.6 | Dynein confirm inactive
Cn1cnc([N+](=O)[O-])c1NC(C)(C)C	none (no result: S1P3 antag)
CCC(=O)NC(=S)N1CCN(c2ccc([N+](=O)[O-])cc2Cl)CC1	none (no result: S1P3 antag)
COC(=O)c1cn(NC(=O)c2cc([N+](=O)[O-])ccc2F)c(=O)c2ccccc12	Dynein transport -3.9 | Dynein confirm active
CCOP(=O)(OCC)C(NC(=O)c1cc([N+](=O)[O-])cc([N+](=O)[O-])c1)C(F)(F)F (stereo not given)	none
ClCC1CN(Cc2ccccc2Cl)CCO1 (stereo not given)	none
O=C(COC(=O)c1ccc(F)cc1)Nc1ccc(Cl)cn1	none (no result: Hsp70 act)
O=[N+]([O-])/C=C/c1cn(Cc2ccccc2)c2ccccc12	Dynein transport -4.62 (no result: S1P3 antag) | Dynein confirm inconclusive
N#Cc1ccccc1Cn1cc(/C=C/[N+](=O)[O-])c2ccccc21	Dynein transport -4.67 | Dynein confirm active
CCOC(=O)C1(CCCc2ccccc2)CCN(C(=O)C2=C(C)OCCO2)CC1	Dynein transport -3.5 | Dynein confirm inconclusive
CCCc1ccc(/C=C2\C(=O)c3ccccc3C(O)=C2C(=O)OCC)cc1	Dynein transport -3.54 (no result: S1P3 antag) | Dynein confirm inconclusive
CC(C)Cc1nc2oc3c(Cl)ncnc3c2c2c1CCCC2	Dynein transport -5.7 (no result: Hsp70 act) | Dynein confirm active
COc1ccc(NC(=O)Cc2ccccc2)cn1	none
COc1ccc(-c2cccc([C@H]3[C@@H]4C=CCC[C@@]4(C)C(=O)N3Cc3ccccc3)c2)cc1	Dynein transport -3.6 (no result: S1P3 antag, S1P4 antagonist, S1P4 ag, Hsp70 act) | Dynein confirm active
CS(=O)(=O)c1ccc(S(=O)CC(=O)OCc2ccccc2)c([N+](=O)[O-])c1 (stereo not given)	none | Dynein confirm active
CCOC(=O)c1c(C)oc2c1c(CN1CCN(C(=O)OCC)CC1)c(O)c1ccccc12	none
O=C1c2cc([N+](=O)[O-])cc3cc([N+](=O)[O-])cc(c23)C(=O)N1c1ccccn1	Dynein transport -3.5 (no result: Mdm2 ligase inh) | Dynein confirm inactive
